In ChEMBL document CHEMBL1142898, “Synthesis and biological evaluation of benzoic acid derivatives as potent, orally active VLA-4 antagonists” (Bioorg Med Chem, 2007):
Blank lines part the entries; values can stand above or below the compound they belong to.

Assays:
[1] = in vivo; conditions: BALB/c, mouse, serum, 10 mg/kg
[2] = in vivo; conditions: Sprague-Dawley, rat, 10 mg/kg
[3] = in vivo; conditions: Sprague-Dawley, rat, plasma, 10 mg/kg
[4] = test system: Rattus norvegicus; test: Cmax in Sprague-Dawley rat at 10 mg/kg, iv; conditions: in vivo
[5] = in vivo; conditions: BALB/c, mouse, plasma, iv, 10 mg/kg
[6] = in vivo; conditions: Sprague-Dawley, rat, plasma, iv, 10 mg/kg
[7] = AUC in Sprague-Dawley rat 10 mg/kg, po; format: ADME, organism-based; design: dose 10 mg/kg, route oral; conditions: plasma
How it was run: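 Male Sprague–Dawley rats, 6 weeks old, fasted 18 h, 3–4 per group. Oral dose 10 mg/5 ml/kg in 0.5% methylcellulose. Blood (0.4 ml) drawn at 0.25, 0.5, 1, 2 and 6 h. Plasma held at −20 °C, drug measured by LC/MS/MS, and PK parameters derived by non-compartmental analysis.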

[8] = species on record: Mus musculus; conditions: in vivo, 5 mg/kg
[9] = in vivo; conditions: Sprague-Dawley, rat, 10 mg/kg; remark: listed apart in the source
[10] = physchem; conditions: octanol/water
[11] = in vivo; conditions: Sprague-Dawley, rat, blood, 10 mg/kg
[12] = species on record: Mus musculus; conditions: in vivo, 10 mg/kg
[13] = in vivo; conditions: BALB/c, mouse, 5 mg/kg
[14] = test system: Mus musculus; test: AUC in BALB/c mouse at 20 mg/kg, po normalized to 10 mg/kg; format: ADME, organism-based, Plasma; conditions: in vivo
[15] = test system: Mus musculus; test: Cmax in BALB/c mouse at 20 mg/kg, po normalized to 10 mg/kg after 15 mins; format: ADME, organism-based; design: dose 20 mg/kg, route oral; conditions: in vivo
[16] = in vivo; conditions: BALB/c, mouse, serum, 50 mg/kg
[17] = in vivo; conditions: beagle, dog, plasma, iv, 1 mg/kg
[18] = in vivo; conditions: BALB/c, mouse, 10 mg/kg
[19] = AUC in Beagle dog at 1 mg/kg, po; format: ADME, organism-based, Canis lupus familiaris; design: dose 1 mg/kg, route oral; conditions: plasma
[20] = AUC in BALB/c mouse at 10 mg/kg, po; format: ADME, organism-based; design: dose 10 mg/kg, route oral; conditions: plasma
[21] = in vivo; conditions: beagle, dog, po, 2 mg/kg
[22] = in vivo; conditions: BALB/c, mouse, 5 mg/kg; remark: listed apart in the source
[23] = in vivo; conditions: beagle, dog, 1 mg/kg
[24] = species on record: Canis familiaris; conditions: dog, in vivo, po, 1 mg/kg
[25] = species on record: Rattus norvegicus; conditions: in vivo, 10 mg/kg
[26] = in vivo; conditions: BALB/c, mouse, plasma, 10 mg/kg
[27] = test system: Mus musculus; test: Cmax in BALB/c mouse at 10 mg/kg, po after 15 mins; format: ADME, organism-based; design: dose 10 mg/kg, route oral; conditions: in vivo
How it was run: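 Female BALB/c mice, 8 weeks old, 4 per group. Dosed orally at 10 mg/1 ml/kg in 0.5% CMC. Drug level estimated by adding serum (0.01–10% final) to a Eu-VCAM-1/Fc binding assay on CHO-K1 cells expressing human VLA-4.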

[28] = species on record: Canis familiaris; conditions: dog, in vivo, po, 1 mg/kg; remark: listed apart in the source

concentration at […] [1]: 693 ng/mL
bioavailability [2]: 34%
clearance [3]: 11.3 mL/min/kg
Cmax [4]: 6700 ng/mL
AUC [5]: 5260 ng·h/mL
AUC [6]: 15600 ng·h/mL
AUC [7]: 5230 ng·h/mL
MRT [8]: 2.3 h
Vd [9]: 0.29 L/kg
logD [10]: 1.64
MRT [11]: 2 h
Vdss [12]: 0.67 L/kg
bioavailability [13]: 21%
AUC [14]: 1095 ng·h/mL
Cmax [15]: 391 ng/mL
SMILES: Cc1cc(CC(=O)N2C[C@@H](F)C[C@H]2COc2ccc(C(=O)O)cc2)ccc1NC(=O)Nc1ccccc1Br

concentration at […] [1]: 1880 ng/mL
logD [10]: 2.17
SMILES: O=C(Nc1ccccc1Cl)Nc1ccc(CC(=O)N2C[C@@H](F)C[C@H]2COc2ccc(C(=O)O)cc2)cc1Br

concentration at […] [1]: 2160 ng/mL
logD [10]: 2.34
SMILES: O=C(Nc1ccc(CC(=O)N2C[C@@H](F)C[C@H]2COc2ccc(C(=O)O)cc2)cc1Cl)Nc1ccccc1Br

concentration at […] [1]: 472 ng/mL
logD [10]: 1.69
SMILES: Cc1cc(CC(=O)N2C[C@@H](F)C[C@H]2COc2ccc(C(=O)O)cc2)ccc1NC(=O)Nc1ccccc1Cl

logD [10]: 1.87
concentration at 0.5 h [16]: 142 ng/mL
SMILES: COc1cc(CC(=O)N2C[C@@H](F)C[C@H]2COc2ccc(C(=O)O)cc2)ccc1NC(=O)Nc1ccccc1Cl

SMILES: Cc1ccccc1NC(=O)Nc1ccc(CC(=O)N2C[C@@H](F)C[C@H]2COc2ccc(C(=O)O)cc2)cc1Cl
AUC [17]: 5680 ng·h/mL
Vd [18]: 0.33 L/kg
AUC [19]: 3120 ng·h/mL
concentration at […] [1]: 3660 ng/mL
bioavailability [2]: 36%
Cmax [4]: 13000 ng/mL
AUC [20]: 2540 ng·h/mL
AUC [5]: 8900 ng·h/mL
bioavailability [21]: 55%
AUC [6]: 31900 ng·h/mL
MRT [22]: 1.2 h
AUC [7]: 11500 ng·h/mL
MRT [23]: 1.6 h
Vd [9]: 0.24 L/kg
logD [10]: 1.61
MRT [11]: 1.7 h
Vdss [24]: 0.14 L/kg
clearance [25]: 5.2 mL/min/kg
bioavailability [13]: 28%
clearance [26]: 18.5 mL/min/kg
Cmax [27]: 2250 ng/mL
Cmax [28]: 2370 ng/mL

concentration at […] [1]: 368 ng/mL
logD [10]: 1.09
SMILES: Cc1ccccc1NC(=O)Nc1ccc(CC(=O)N2C[C@@H](F)C[C@H]2COc2ccc(C(=O)O)cc2)cc1C
